An excerpt weighted towards active compounds, which were near 2.9% of everything screened.
CaV13 ICDI inh – Primary screen for inhibitors of IQ motif and Ca2+-dependent inactivation inhibitor domain binding in CACNA1D, Förster resonance energy transfer in living cells, …. HEK cells, CFP/YFP FRET ICDI-IQ, plate reader, 10 min; percent FRET-ratio fall versus neutral wells. inhibition, % at 12.3 µM. 340,000 tested, 0.098% active. AID 743397;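 active means mean replicate inhibition of at least 30% and at least 1% of replicates passing that level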;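 further: 0% = median of the neutral control wells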
ADAM17 inh – inhibits human ADAM17; P78536; recombinant ADAM17, EDANS/DABCYL FRET peptide cleavage; inhibition, % at 6.95 µM; 370,000 tested, 0.83% active; AID 720648;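 active means inhibition above the mean of compounds lying between control limits plus 3 SD, set per campaign, cut at about 8.5% in these data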;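 further: 0% = DMSO-only wells as the low control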
FAS TE block – inhibitors of human fatty acid synthase thioesterase domain; recombinant FAS-TE, OMFH fluorogenic substrate, fluorescence endpoint; 360,000 tested, 0.67% active; inhibition, % at 15 µM; P49327;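 active means compounds whose normalised, plate-corrected inhibition of enzyme fluorescence in the single-dose primary screen is 50% or more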;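 further: 0% = DMSO with enzyme and 100% = substrate without enzyme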
NRP1-CendR mod – NRP-1/CendR interaction modulation; O14786; FAM-RPARPAR peptide binding to NRP-1, fluorescence polarization; inhibition, % at 25 µM; 360,000 tested, 0.85% active; AID 602438;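 active means inhibition or corrected inhibition above about 18%, plus a signal ratio from 0.5 to 1.5, limit read from the data, passing the limit was not always enough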
Arrestin-AP2 inh – blocks beta-arrestin peptide binding to AP2 adaptin. AID 504490. 340,000 tested, 0.31% active. FITC-arrestin peptide / GST-AP2 beads, flow cytometry; AP2 beta2 appendage carries R879A mutation. inhibition, % at 10 µM;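 active means inhibition above a set limit, near 3 SD of compounds lacking own fluorescence, cut at about 54% in these data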;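 further: plate controls were DMSO wells for no effect and 5 µM unlabelled arrestin peptide for full effect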
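System: GST-AP2 R879A glutathione beads; medium: PBS, Tween 20 0.05%, BSA 0.1%; reagent: fluorescein-tagged arrestin peptide at 50 nM final; schedule: pre-incubation 12 min, peptide binding 1 h, room temperature; detection: flow cytometry, FL1 (488/535 nm); read-out: inhibition as reduced fluorescein signal on beads, percent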
ADAM10 inh – inhibits human ADAM10; inhibition, % at 7 µM; O14672; 370,000 tested, 0.62% active; recombinant ADAM10, EDANS/DABCYL FRET peptide cleavage, 3 h; AID 720582;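 active means inhibition above a per-campaign cutoff equal to the mean of compounds falling between control-based bounds plus 3 SD, cut at about 20% in these data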;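 further: 0% = DMSO wells while the 100% control is not disclosed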
Target sequence (O14672 214-748 limits assumed): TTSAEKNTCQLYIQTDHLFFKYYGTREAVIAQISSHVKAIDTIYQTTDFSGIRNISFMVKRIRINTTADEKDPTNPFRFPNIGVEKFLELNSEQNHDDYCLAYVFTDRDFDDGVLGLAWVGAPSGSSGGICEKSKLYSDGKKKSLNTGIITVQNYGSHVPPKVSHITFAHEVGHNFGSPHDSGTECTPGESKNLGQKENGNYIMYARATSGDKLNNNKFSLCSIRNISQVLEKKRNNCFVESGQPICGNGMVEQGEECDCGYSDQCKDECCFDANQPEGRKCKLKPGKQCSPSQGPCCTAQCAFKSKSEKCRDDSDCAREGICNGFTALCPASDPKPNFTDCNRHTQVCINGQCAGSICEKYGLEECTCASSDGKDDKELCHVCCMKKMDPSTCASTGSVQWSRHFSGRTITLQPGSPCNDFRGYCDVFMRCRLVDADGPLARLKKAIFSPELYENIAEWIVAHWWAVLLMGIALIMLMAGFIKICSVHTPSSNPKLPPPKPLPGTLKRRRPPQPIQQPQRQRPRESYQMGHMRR
FAS-TE inh conf – confirmation of human fatty acid synthase thioesterase inhibitors; shares compounds with FAS TE block; recombinant FAS-TE, OMFH fluorogenic substrate, fluorescence; inhibition, % at 15 µM; 2,300 tested, 45% active;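 active means compounds inhibiting the enzyme by at least 50% at 15 µM in any one of the replicates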;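 further: 0% = enzyme with DMSO only and 100% = wells lacking enzyme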
Active calls of the source: *.

CC(C)N1CCc2c(sc(NC(=O)c3ccc([N+](=O)[O-])o3)c2C(N)=O)C1 was read as CaV13 ICDI inh -4, ADAM17 inh 4, FAS TE block 60*, NRP1-CendR mod 4, Arrestin-AP2 inh -8, ADAM10 inh 5 and FAS-TE inh conf 71*.
Cc1ccc(-c2cc(C(=O)Nc3ccc(S(=O)(=O)Nc4ncccn4)cc3)c3ccccc3n2)cc1 was read as CaV13 ICDI inh -6, ADAM17 inh 3, FAS TE block 1, NRP1-CendR mod 10, Arrestin-AP2 inh 1 and ADAM10 inh 1.
For Cc1cccn2c(=O)c3cc(S(=O)(=O)c4ccc(Br)cc4)c(=N)n(C4CCCCC4)c3nc12 the results were CaV13 ICDI inh -14, ADAM17 inh -6, FAS TE block 51*, NRP1-CendR mod 3, Arrestin-AP2 inh 4, ADAM10 inh -6 and FAS-TE inh conf 7.
COc1ccc(NC(=O)CN(c2ccc([N+](=O)[O-])cc2)S(=O)(=O)c2ccccc2)c(OC)c1 was read as CaV13 ICDI inh -4, ADAM17 inh 3, FAS TE block 70*, NRP1-CendR mod 4, Arrestin-AP2 inh 2, ADAM10 inh 12 and FAS-TE inh conf 68*.
`N#C/C(=C\c1cccc([N+](=O)[O-])c1)C(=O)NCc1ccc(Cl)cc1` gave CaV13 ICDI inh -3, ADAM17 inh -1, FAS TE block 74*, NRP1-CendR mod 9, Arrestin-AP2 inh 7, ADAM10 inh 5 and FAS-TE inh conf 77*.
CC(=O)Nc1ccc(NC(=O)CCCSc2nc3ccccc3[nH]2)cc1 was read as CaV13 ICDI inh -7, ADAM17 inh 3, FAS TE block -4, NRP1-CendR mod -12, Arrestin-AP2 inh 2 and ADAM10 inh 2.
`COc1ccc([C@H]2CC(=O)C=C(c3ccccc3)C2)cc1` gave FAS TE block 19, NRP1-CendR mod -8 and Arrestin-AP2 inh 16.
`Cc1cc(S(=O)(=O)Nc2ccc(N3CCOCC3)cc2)ccc1Br` gave CaV13 ICDI inh -2, ADAM17 inh 2, FAS TE block 10, NRP1-CendR mod -2, Arrestin-AP2 inh 1 and ADAM10 inh 6.
Screening COc1ccc(S(=O)(=O)Nc2cccc(-c3ccc(N4CCCCCC4)nn3)c2)cc1OC returned CaV13 ICDI inh -3, ADAM17 inh 1, FAS TE block 54*, NRP1-CendR mod 16, Arrestin-AP2 inh -3, ADAM10 inh 11 and FAS-TE inh conf 47.
Screening CCOc1ccc2nc(S(=O)(=O)NC(=O)C3(C)CCN3C(=O)CCc3cccs3)sc2c1 (centres undefined) returned CaV13 ICDI inh -6, ADAM17 inh -2, FAS TE block -3, NRP1-CendR mod 0 and ADAM10 inh -15.
Screening O=S1(=O)c2c(cccc2N2CCSCC2)Oc2ccccc2CN1Cc1cn(Cc2ccc(C(F)(F)F)cc2)nn1 returned ADAM17 inh 8 and ADAM10 inh 12.
For O=C(Nc1cc([N+](=O)[O-])ccc1Cl)C(Sc1ccccc1)c1ccccc1 (centres undefined) the results were ADAM17 inh 5, FAS TE block 73*, NRP1-CendR mod 0, Arrestin-AP2 inh 5, ADAM10 inh 10 and FAS-TE inh conf 67*.
Screening Cc1ccc(NC2(c3nnnn3-c3c(C)cccc3C)CCCCC2)cc1 returned CaV13 ICDI inh 4, ADAM17 inh 6, FAS TE block 54*, NRP1-CendR mod -15, Arrestin-AP2 inh 5, ADAM10 inh 4 and FAS-TE inh conf 30.
Screening O=c1[nH]c(C2CCN(S(=O)(=O)c3ccc4c(c3)OCCO4)CC2)nc2c1nnn2Cc1ccccc1 returned CaV13 ICDI inh -7, ADAM17 inh 1, FAS TE block -2, NRP1-CendR mod 8, Arrestin-AP2 inh -4 and ADAM10 inh 4.
Screening COc1cccc(OCCOc2ccc(/C=C3/SC(=S)NC3=O)cc2)c1 returned CaV13 ICDI inh -20, ADAM17 inh -1, FAS TE block 68*, NRP1-CendR mod -69, Arrestin-AP2 inh 24, ADAM10 inh 5 and FAS-TE inh conf 40.
For CC1CCCCN1C(=O)c1ccc(CNC(=O)c2cccc(Br)c2)cc1 (centres undefined) the results were ADAM17 inh -1 and ADAM10 inh -5.
Screening Cc1ccc(NC(=O)CSc2nc3nn(-c4ccccc4)c(=O)c-3c3n2CCCCC3)cc1F returned CaV13 ICDI inh -5, ADAM17 inh 1, FAS TE block 74*, NRP1-CendR mod 4, Arrestin-AP2 inh -15, ADAM10 inh -7 and FAS-TE inh conf 31.
O=S1(=O)CC2c3ccccc3CN2CN1C1CCCC1 (centres undefined) was read as ADAM17 inh 2 and ADAM10 inh 4.
Screening Cc1noc(C)c1NC(=O)N(C)C[C@H]1Oc2c(NC(=O)c3ccncc3)cccc2C(=O)N([C@H](C)CO)C[C@@H]1C returned CaV13 ICDI inh -5, ADAM17 inh -2, FAS TE block -3, NRP1-CendR mod -4, Arrestin-AP2 inh -1 and ADAM10 inh -1.
`Cc1nc(Sc2ccc(Cl)cc2)c(C#N)c(C)c1[N+](=O)[O-]` gave CaV13 ICDI inh -5, ADAM17 inh -3, FAS TE block 64*, NRP1-CendR mod 6, Arrestin-AP2 inh 0, ADAM10 inh 2 and FAS-TE inh conf 21.
`CCN1C[C@@H]2[C@@H]3C(=O)N(Cc4ccccc4)C(=O)[C@@H]3[C@](Cc3ccccc3)(C1=O)N2C(=O)c1ccc(C(F)(F)F)cc1` gave CaV13 ICDI inh -9, ADAM17 inh -3, FAS TE block -7, NRP1-CendR mod 1, Arrestin-AP2 inh 18 and ADAM10 inh 4.
CC(C)(C)[C@@H]1COC(=O)[C@@H](Cc2ccc(F)cc2)CC/C=C\C[C@@H](CC(=O)N(CCO)Cc2ccccc2)C(=O)N1 was read as CaV13 ICDI inh -10, ADAM17 inh -4, FAS TE block 5, NRP1-CendR mod 14, Arrestin-AP2 inh 2 and ADAM10 inh 2.
Cc1cc(C)c(C#N)c(SCS(=O)Cc2ccc(Cl)cc2)n1 (centres undefined) was read as CaV13 ICDI inh -7, ADAM17 inh 3, FAS TE block 69*, NRP1-CendR mod 3, Arrestin-AP2 inh -5, ADAM10 inh -3 and FAS-TE inh conf 71*.
For O=C(C[C@H]1CC[C@H]2[C@@H](COC[C@@H](O)CN2S(=O)(=O)c2ccc(F)cc2)O1)N[C@@H]1CCN(Cc2ccccc2)C1 the results were CaV13 ICDI inh -17, ADAM17 inh -6, NRP1-CendR mod 2 and ADAM10 inh -21.
`CCN(C(=O)COC(=O)c1cc([N+](=O)[O-])ccc1N1CCOCC1)C1CCCCC1` gave CaV13 ICDI inh -14, ADAM17 inh 0, FAS TE block 86*, NRP1-CendR mod -10, Arrestin-AP2 inh 0, ADAM10 inh 1 and FAS-TE inh conf 92*.
Cc1cc(C(=O)CS(=O)(=O)c2ccccc2)cc(C)c1O was read as CaV13 ICDI inh -4, ADAM17 inh -1, FAS TE block -5, NRP1-CendR mod 1, Arrestin-AP2 inh 6 and ADAM10 inh -5.
